ChEMBL document CHEMBL1126585, “Effect of N-methyl substitution of the peptide bonds in luteinizing hormone-releasing hormone agonists” (J Med Chem, 1993)
Square brackets hold non-standard residues; d marks the D form. Peptide text beside a SMILES is read from it. pGlu = O=C1CC[C@@H](C(=O)O)N1

Legend:
[1] = Clearance in rat after iv dose (100 ug/kg); assay type: ADME, organism-based; settings: in vivo, 0.1 mg/kg
Procedure, shortened: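 Castrate male rats given 100 μg/kg iv bolus; blood sampled over 6 h with EDTA anticoagulant. Plasma levels by RIA with antibody recognizing C-terminal Leu-Arg-Pro-NHEt or Leu-Arg-Pro-GlyNH₂ (rabbit antisera C-402 with [125I-Tyr⁵]leuprolide tracer, or 5328W with [125I-Tyr⁵,DLys⁶]LHRH). AUC by trapezoidal rule; whole-body clearance = dose/AUC, mL/min per kg.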

Rattus norvegicus [2] = organism: Rattus norvegicus; assay: Tested in vitro for LH release from cultured rat pituitary cells, activity is expressed as pD2 value; assay type: functional, Pituitary gland cell
Procedure, shortened: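 Cultured rat pituitary cells; LH release measured across agonist concentrations; pD2 = negative log of agonist concentration giving 50% of maximal LH release.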

Rattus norvegicus [3] = organism: Rattus norvegicus; assay: Intestinal stability against rat jejunum sac, activity is expressed as T1/2; assay type: functional
Procedure, shortened: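 Rat jejunal sac in vitro; T1/2 taken as time, in min, for lumenal compound concentration to fall by 50%.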

| SMILES | clearance [1] [mL/min/kg] | pD2 (Rattus norvegicus [2]) | T1/2 (Rattus norvegicus [3]) [min] |
| --- | --- | --- | --- |
| CCNC(=O)[C@@H]1CCCN1C(=O)[C@H](CCCN=C(N)N)NC(=O)[C@H](CC(C)C)NC(=O)[C@@H](Cc1c[nH]c2ccccc12)NC(=O)[C@H](Cc1ccc(O)cc1)NC(=O)[C@H](CO)NC(=O)[C@H](Cc1cccc2ccccc12)NC(=O)[C@H](Cc1c[nH]cn1)NC(=O)[C@@H]1CCC(=O)N1 | – | 11.49 | – |
| CCNC(=O)[C@@H]1CCCN1C(=O)[C@H](CCCN=C(N)N)NC(=O)[C@H](CC(C)C)NC(=O)[C@@H](CC(C)C)NC(=O)[C@H](Cc1ccc(O)cc1)N(C)C(=O)[C@H](CO)NC(=O)[C@H](Cc1c[nH]c2ccccc12)NC(=O)[C@H](Cc1c[nH]cn1)NC(=O)[C@@H]1CCC(=O)N1 | – | – | 42 |
| CCNC(=O)[C@@H]1CCCN1C(=O)[C@H](CCCN=C(N)N)NC(=O)[C@H](CC(C)C)NC(=O)[C@@H](Cc1c[nH]c2ccccc12)NC(=O)[C@H](Cc1ccc(O)cc1)NC(=O)[C@H](CO)N(C)C(=O)[C@H](Cc1c[nH]c2ccccc12)NC(=O)[C@H](Cc1c[nH]cn1)NC(=O)[C@@H]1CCC(=O)N1 | – | – | 39.1 |
| CC(C)C[C@H](NC(=O)[C@@H](Cc1ccc2ccccc2c1)NC(=O)[C@H](Cc1ccc(O)cc1)NC(=O)[C@H](CO)NC(=O)[C@H](Cc1cccc2ccccc12)NC(=O)[C@H](Cc1c[nH]cn1)NC(=O)[C@@H]1CCC(=O)N1)C(=O)N[C@@H](CCCN=C(N)N)C(=O)N1CCC[C@H]1C(=O)NCC(N)=O | – | 11.55 | – |
| CC(C)C[C@H](NC(=O)[C@@H](Cc1ccc2ccccc2c1)N(C)C(=O)[C@H](Cc1ccc(O)cc1)NC(=O)[C@H](CO)NC(=O)[C@H](Cc1c[nH]c2ccccc12)NC(=O)[C@H](Cc1c[nH]cn1)NC(=O)[C@@H]1CCC(=O)N1)C(=O)N[C@@H](CCCN=C(N)N)C(=O)N1CCC[C@H]1C(=O)NCC(N)=O | – | 8.3 | – |
| CC(C)C[C@@H](C(=O)N[C@@H](CCCN=C(N)N)C(=O)N1CCC[C@H]1C(=O)NCC(N)=O)N(C)C(=O)[C@@H](Cc1ccc2ccccc2c1)NC(=O)[C@H](Cc1ccc(O)cc1)NC(=O)[C@H](CO)NC(=O)[C@H](Cc1c[nH]c2ccccc12)NC(=O)[C@H](Cc1c[nH]cn1)NC(=O)[C@@H]1CCC(=O)N1 | – | 12.35 | – |
| CC(C)C[C@H](NC(=O)[C@@H](Cc1ccc2ccccc2c1)NC(=O)[C@H](Cc1ccc(O)cc1)NC(=O)[C@H](CO)NC(=O)[C@H](Cc1cccc2ccccc12)N(C)C(=O)[C@H](Cc1c[nH]cn1)NC(=O)[C@@H]1CCC(=O)N1)C(=O)N[C@@H](CCCN=C(N)N)C(=O)N1CCC[C@H]1C(=O)NCC(N)=O | – | 8.7 | – |
| CCNC(=O)[C@@H]1CCCN1C(=O)[C@H](CCCN=C(N)N)NC(=O)C(CC(C)C)NC(=O)C(CC(C)C)NC(=O)[C@H](Cc1ccc(O)cc1)NC(=O)[C@H](CO)NC(=O)[C@H](Cc1c[nH]c2ccccc12)NC(=O)[C@H](Cc1c[nH]cn1)N(C)C(=O)[C@@H]1CCC(=O)N1 (stereo in doubt) [listing 1 of 2 here] | – | – | 48 |
| CCNC(=O)[C@@H]1CCCN1C(=O)[C@H](CCCN=C(N)N)NC(=O)C(CC(C)C)NC(=O)C(CC(C)C)NC(=O)[C@H](Cc1ccc(O)cc1)NC(=O)[C@H](CO)NC(=O)[C@H](Cc1c[nH]c2ccccc12)NC(=O)[C@H](Cc1c[nH]cn1)N(C)C(=O)[C@@H]1CCC(=O)N1 (stereo in doubt) [listing 2 of 2 here] | – | 8.22 | – |
| CC(C)C[C@H](NC(=O)[C@@H](Cc1ccc2ccccc2c1)NC(=O)[C@H](Cc1ccc(O)cc1)NC(=O)[C@H](CO)NC(=O)[C@H](Cc1c[nH]c2ccccc12)NC(=O)[C@H](Cc1ccccc1)NC(=O)[C@@H]1CCC(=O)N1)C(=O)N[C@@H](CCCN=C(N)N)C(=O)N1CCC[C@H]1C(=O)NCC(N)=O | – | 10.23 | – |

The next lines start with results.

| clearance [1] [mL/min/kg] | SMILES | pD2 (Rattus norvegicus [2]) | T1/2 (Rattus norvegicus [3]) [min] |
| --- | --- | --- | --- |
| 3.55 | CC(C)C[C@H](NC(=O)[C@@H](Cc1ccc2ccccc2c1)NC(=O)[C@H](Cc1ccc(O)cc1)NC(=O)[C@H](CO)NC(=O)[C@H](Cc1c[nH]c2ccccc12)NC(=O)[C@H](Cc1c[nH]cn1)NC(=O)[C@@H]1CCC(=O)N1)C(=O)N[C@@H](CCCN=C(N)N)C(=O)N1CCC[C@H]1C(=O)N(C)CC(N)=O | 11.87 | – |
| 19.9 | CCNC(=O)[C@@H]1CCCN1C(=O)[C@H](CCCN=C(N)N)NC(=O)[C@H](CC(C)C)NC(=O)[C@@H](Cc1c[nH]c2ccccc12)NC(=O)[C@H](Cc1ccc(O)cc1)NC(=O)[C@H](CO)N(C)C(=O)[C@H](Cc1c[nH]c2ccccc12)NC(=O)[C@H](Cc1cnc[nH]1)NC(=O)[C@@H]1CCC(=O)N1 | – | – |
| 25.4 | CCNC(=O)[C@@H]1CCCN1C(=O)[C@H](CCCN=C(N)N)NC(=O)[C@H](CC(C)C)NC(=O)[C@@H](CC(C)C)NC(=O)[C@H](Cc1ccc(O)cc1)NC(=O)[C@H](CO)NC(=O)[C@H](Cc1c[nH]c2ccccc12)NC(=O)[C@H](Cc1ccccc1)NC(=O)[C@@H]1CCC(=O)N1 ([pGlu]FWSY[dL]LRP-NHEt) | – | 2.2 |
| 34.3 | CCNC(=O)[C@@H]1CCCN1C(=O)[C@H](CCCNC(=N)N)NC(=O)[C@H](CC(C)C)NC(=O)[C@@H](Cc1c[nH]c2ccccc12)NC(=O)[C@H](Cc1ccc(O)cc1)NC(=O)[C@H](CO)NC(=O)[C@H](Cc1c[nH]c2ccccc12)NC(=O)[C@H](Cc1c[nH]cn1)NC(=O)[C@@H]1CCC(=O)N1 [DESLORELIN] | 11.33 | – |
| 15.1 | CCNC(=O)[C@@H]1CCCN1C(=O)[C@H](CCCN=C(N)N)NC(=O)[C@H](CC(C)C)NC(=O)[C@@H](Cc1c[nH]c2ccccc12)NC(=O)[C@H](Cc1ccc(O)cc1)NC(=O)[C@H](CO)NC(=O)[C@H](Cc1cccc2ccccc12)N(C)C(=O)[C@H](Cc1c[nH]cn1)NC(=O)[C@@H]1CCC(=O)N1 | 8.35 | – |
| 25 | CCNC(=O)[C@@H]1CCCN1C(=O)[C@H](CCCN=C(N)N)N(C)C(=O)[C@H](CC(C)C)NC(=O)[C@@H](Cc1c[nH]c2ccccc12)NC(=O)[C@H](Cc1ccc(O)cc1)NC(=O)[C@H](CO)NC(=O)[C@H](Cc1c[nH]c2ccccc12)NC(=O)[C@H](Cc1c[nH]cn1)NC(=O)[C@@H]1CCC(=O)N1 | 9.35 | – |
| 4.32 | CC(C)C[C@H](NC(=O)[C@@H](Cc1c[nH]c2ccccc12)NC(=O)[C@H](Cc1ccc(O)cc1)NC(=O)[C@H](CO)NC(=O)[C@H](Cc1c[nH]c2ccccc12)NC(=O)[C@H](Cc1c[nH]cn1)NC(=O)[C@@H]1CCC(=O)N1)C(=O)N[C@@H](CCCN=C(N)N)C(=O)N1CCC[C@H]1C(=O)N(C)CC(N)=O | 10.05 | – |
| 4.13 | CC(C)C[C@H](NC(=O)[C@@H](Cc1ccc2ccccc2c1)NC(=O)[C@H](Cc1ccc(O)cc1)NC(=O)[C@H](CO)NC(=O)[C@H](Cc1c[nH]c2ccccc12)NC(=O)[C@H](Cc1c[nH]cn1)N(C)C(=O)[C@@H]1CCC(=O)N1)C(=O)N[C@@H](CCCN=C(N)N)C(=O)N1CCC[C@H]1C(=O)NCC(N)=O | 8.18 | – |
| 11.1 | CCNC(=O)[C@@H]1CCCN1C(=O)[C@H](CCCN=C(N)N)NC(=O)[C@H](CC(C)C)NC(=O)[C@@H](Cc1c[nH]c2ccccc12)NC(=O)[C@H](Cc1ccc(O)cc1)N(C)C(=O)[C@H](CO)NC(=O)[C@H](Cc1c[nH]c2ccccc12)NC(=O)[C@H](Cc1c[nH]cn1)NC(=O)[C@@H]1CCC(=O)N1 | 10.55 | – |
| 19.5 | CCNC(=O)[C@@H]1CCCN1C(=O)[C@H](CCCNC(=N)N)NC(=O)[C@H](CC(C)C)N(C)C(=O)[C@@H](Cc1c[nH]c2ccccc12)NC(=O)[C@H](Cc1ccc(O)cc1)NC(=O)[C@H](CO)NC(=O)[C@H](Cc1c[nH]c2ccccc12)NC(=O)[C@H](Cc1c[nH]cn1)NC(=O)[C@@H]1CCC(=O)N1 [LUTRELIN] | 10.7 | – |
